In series [1] the target is T1, Nitric oxide synthase, inducible (Mus musculus) (UniProt P29477).
T1 sequence (whole entry): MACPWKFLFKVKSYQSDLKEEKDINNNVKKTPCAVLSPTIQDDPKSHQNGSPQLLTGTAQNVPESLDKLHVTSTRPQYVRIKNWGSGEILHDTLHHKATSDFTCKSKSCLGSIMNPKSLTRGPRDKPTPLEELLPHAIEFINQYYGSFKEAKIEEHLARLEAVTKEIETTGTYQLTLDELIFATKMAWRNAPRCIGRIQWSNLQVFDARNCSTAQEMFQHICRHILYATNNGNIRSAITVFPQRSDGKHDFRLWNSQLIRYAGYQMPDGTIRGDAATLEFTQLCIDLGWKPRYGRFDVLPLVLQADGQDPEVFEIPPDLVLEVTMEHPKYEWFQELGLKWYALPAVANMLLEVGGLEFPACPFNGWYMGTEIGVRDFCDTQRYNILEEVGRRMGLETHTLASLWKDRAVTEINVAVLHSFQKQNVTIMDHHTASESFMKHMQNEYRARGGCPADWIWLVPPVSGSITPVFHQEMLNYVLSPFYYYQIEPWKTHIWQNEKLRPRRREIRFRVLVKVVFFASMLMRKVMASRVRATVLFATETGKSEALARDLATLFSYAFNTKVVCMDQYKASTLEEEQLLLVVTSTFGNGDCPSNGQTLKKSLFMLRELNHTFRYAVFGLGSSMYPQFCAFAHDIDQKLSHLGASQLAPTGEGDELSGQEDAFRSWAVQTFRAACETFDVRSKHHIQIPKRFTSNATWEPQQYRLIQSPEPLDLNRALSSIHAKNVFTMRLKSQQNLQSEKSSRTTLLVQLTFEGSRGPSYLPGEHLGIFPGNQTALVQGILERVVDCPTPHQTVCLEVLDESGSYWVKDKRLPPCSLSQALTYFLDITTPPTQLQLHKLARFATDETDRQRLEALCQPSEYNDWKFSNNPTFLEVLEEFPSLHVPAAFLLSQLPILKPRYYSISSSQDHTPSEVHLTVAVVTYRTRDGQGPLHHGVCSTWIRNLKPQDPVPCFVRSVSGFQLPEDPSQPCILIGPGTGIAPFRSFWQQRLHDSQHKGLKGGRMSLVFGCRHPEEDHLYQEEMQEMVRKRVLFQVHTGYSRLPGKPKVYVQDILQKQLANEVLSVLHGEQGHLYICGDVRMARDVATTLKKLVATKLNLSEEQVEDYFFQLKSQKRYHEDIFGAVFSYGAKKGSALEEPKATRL
Nature of the series: Inhibition of mouse iNOS expressed in insect Sf9 cells assessed as residual activity at 100 uM by Griess assay relative to control. In a few lines:
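Murine iNOS produced in Sf9 insect cells. Buffer: 50 mM triethanolamine pH 7.5, 1 mM CHAPS, 10 mM 2-mercaptoethanol, 0.5 mM EDTA. Additions: 1 mM Mg2+, 5 µM FAD, 5 µM FMN, 0.5 mM NADPH, 10 µM H4B, 10 µg/ml CaM, 1 mM L-arginine. Compound at 100 µM final, 37 °C for 20 min. NADPH removed with LDH/pyruvate, then Griess read at 543 nm. Values are % of 1% DMSO control, 5 experiments.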
For orientation: Nitrite, measured by Griess reagent, commonly stands in for NO production.

Series [2] in a line: Lipophilicity, log D at pH 7.4 by HPLC method. The settings on record: buffer.
For series [3], the target named is T2, Nitric oxide synthase, inducible (Mus musculus, UniProt P29477).
T2 sequence (P29477 whole entry): T1 sequence (whole entry)
Nature of the series: Inhibition of mouse recombinant iNOS expressed in Escherichia coli assessed as conversion of [gamma-14C]L-arginine to [14C]L-citrulline by radioactive assay. In short, it runs like this: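 CaCl2/CaM present for nNOS (S. cerevisiae) and eNOS (E. coli) but omitted for iNOS (E. coli). Citrulline separated by Dowex cation exchange, then scintillation counting.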

The next series has as its system RAW264.7. Nature of the series: Cytotoxicity against mouse RAW264.7 cells at 100 uM. The series is classed as cell-based. The settings on record: raw264.7, 100 µM.
The target in series [4] is Nitric oxide synthase 1 (Rattus norvegicus) (UniProt P29476). Nature of the series: Inhibition of rat recombinant nNOS expressed in Saccharomyces cerevisiae assessed as conversion of [gamma-14C]L-arginine to [14C]L-citrulline at 100 uM by radioactive assay relative to control. Further details: scale not given: the % may be the effect or the level left. In a few lines:
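Purified enzymes: rat nNOS from S. cerevisiae, murine iNOS and bovine eNOS from E. coli. Reaction 5 min at 37 °C in 50 mM Hepes pH 7.4 with DTT, 1 mM NADPH, H4B, FAD, FMN, [14C]L-arginine (2.5 µM L-arginine) and 100 µM compound in 1% DMSO. nNOS/eNOS also got 1 mM CaCl2 and CaM, which iNOS lacked. [14C]citrulline isolated on Dowex and counted by scintillation; % of DMSO control, n=3.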

The target in series [5] is T1, Nitric oxide synthase, inducible (Mus musculus). Briefly: Binding affinity to oxygenase domain of mouse iNOS at 100 uM assessed as formation of enzyme-Fe3-ImH complex by UV-visible spectra analysis.
The target is the same in series [6]. Briefly: Inhibition of iNOS in LPS and IFN-gamma-stimulated mouse RAW264.7 cells assessed as inhibition of nitrite accumulation at 100 uM after 15 hrs by Griess assay. The format is cell-based. In a few lines:
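RAW 264.7 macrophages seeded at 100,000 cells/well in RPMI 1640 with 5% FCS and grown 24 h. Stimulated with 40 U/ml γ-IFN and 50 ng/ml LPS, with compound at 100 µM in 1% DMSO, for 15 h at 37 °C. Supernatant nitrite measured with Griess reagent at 550 nm against an NaNO2 calibration; 6–8 determinations.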

Series [7] addresses T2, Nitric oxide synthase, inducible. Briefly: Inhibition of mouse iNOS expressed in insect Sf9 cells by competitive binding assay.

pIC50, pKi: −log10 of the molar value. Calls of active or inactive are those of the source. The rule behind the calls is not given here.

Chain of Nitric oxide synthase 1 (Rattus norvegicus) (P29476 whole entry): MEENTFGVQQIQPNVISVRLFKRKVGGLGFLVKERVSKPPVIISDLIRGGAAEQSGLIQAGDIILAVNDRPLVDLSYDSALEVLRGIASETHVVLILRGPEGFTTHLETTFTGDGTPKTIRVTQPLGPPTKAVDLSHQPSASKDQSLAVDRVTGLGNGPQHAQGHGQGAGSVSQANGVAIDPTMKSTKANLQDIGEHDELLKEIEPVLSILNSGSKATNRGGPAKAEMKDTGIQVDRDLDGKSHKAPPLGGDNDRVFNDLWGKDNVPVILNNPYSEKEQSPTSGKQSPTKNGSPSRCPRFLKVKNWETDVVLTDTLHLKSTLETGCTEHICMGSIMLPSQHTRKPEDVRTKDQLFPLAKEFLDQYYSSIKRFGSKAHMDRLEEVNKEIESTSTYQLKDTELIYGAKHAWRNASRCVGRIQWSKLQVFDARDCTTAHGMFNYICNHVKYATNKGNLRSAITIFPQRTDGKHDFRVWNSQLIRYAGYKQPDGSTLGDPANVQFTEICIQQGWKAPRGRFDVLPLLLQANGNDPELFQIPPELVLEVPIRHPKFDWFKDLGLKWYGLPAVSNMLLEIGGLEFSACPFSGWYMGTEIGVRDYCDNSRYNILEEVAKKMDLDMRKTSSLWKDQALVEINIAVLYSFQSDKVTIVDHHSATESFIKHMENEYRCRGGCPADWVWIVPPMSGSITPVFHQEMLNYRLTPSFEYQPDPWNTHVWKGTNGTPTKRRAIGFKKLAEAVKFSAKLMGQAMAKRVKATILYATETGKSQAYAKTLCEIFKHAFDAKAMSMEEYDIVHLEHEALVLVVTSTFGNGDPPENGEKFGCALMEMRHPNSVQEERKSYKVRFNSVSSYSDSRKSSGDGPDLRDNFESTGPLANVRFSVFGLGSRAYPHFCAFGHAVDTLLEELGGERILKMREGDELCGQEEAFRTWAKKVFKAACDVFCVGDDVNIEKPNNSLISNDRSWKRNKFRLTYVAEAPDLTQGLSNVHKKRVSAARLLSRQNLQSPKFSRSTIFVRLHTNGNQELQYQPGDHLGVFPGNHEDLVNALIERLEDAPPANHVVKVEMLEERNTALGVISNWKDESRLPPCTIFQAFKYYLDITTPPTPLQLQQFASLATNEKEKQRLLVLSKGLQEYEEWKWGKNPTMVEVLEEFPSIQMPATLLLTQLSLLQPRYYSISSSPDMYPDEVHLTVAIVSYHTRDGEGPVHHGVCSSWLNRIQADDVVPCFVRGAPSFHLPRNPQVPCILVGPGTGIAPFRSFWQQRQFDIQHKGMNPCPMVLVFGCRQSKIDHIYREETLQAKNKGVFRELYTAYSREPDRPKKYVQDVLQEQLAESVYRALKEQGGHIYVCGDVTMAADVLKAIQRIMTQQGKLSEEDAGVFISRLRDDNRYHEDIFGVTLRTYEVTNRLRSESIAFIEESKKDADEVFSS

For `CC1=CC=CC2=NCC(C(=O)c3ccc(Br)cc3)CN12` (centres undefined), in series [1], the Activity amounted to 9%.
Same read-out and setting: the value for `CC(=N)NCc1cccc(CN)c1` was 3%; that for `CC1=CC2=NCC(C(=O)c3ccccc3)CN2C=C1` (centres undefined) was 16%.
Broadly, the logD is the decadic logarithm of the distribution of all forms, ionised or not, between an organic phase and buffer at a given pH. The term pIC50 denotes the IC50 on a negative log10 scale, so that one unit is a factor of ten. One may read the inhibition as the percentage by which the read-out fell short of the control. Compound `CC1=CC2=NCC(C(=O)c3ccc4cc(C)ccc4c3)CN2C(C)=C1.[O-][Cl+3]([O-])([O-])O` (centres undefined) gave a log distribution coefficient (logD) in series [2] of 2.2. In series [3], the pIC50 is 4.46. In addition, the Activity result with RAW264.7 was “Non-toxic”; in series [4] it was 55%. Further, in series [5], the result was Active. For the same compound, in series [6], the inhibition is 89%.
As to `CC1=CC2=NCC(C(=O)c3ccc(F)cc3)CN2C=C1` (centres undefined), in series [1], the Activity worked out at 78%.
The same measure, in the same setting: under `O=C(c1ccc(Br)cc1)C1CN=C2C=CC=CN2C1` (centres undefined) stands 92%; under `CC1=CC2=NCC(C(=O)c3ccc(Br)cc3)CN2C=C1` (centres undefined), 33%.
In turn, `CC1=CC2=NCC(C(=O)c3ccc4ccccc4c3)CN2C=C1` (centres undefined) returned a logD in series [2] of 1.7. In addition, in series [1], the Activity worked out at 28%.
In the case of `COc1ccc2cc(C(=O)C3CN=C4C=C(C)C=CN4C3)ccc2c1` (centres undefined), the Activity in series [1] was found to be 72%.
Still for that read-out and setting: under `CCCNC(=N)NCCC[C@H](N)C(=O)O` stands 88%.
In series [2], `CC1=CC=CC2=NCC(C(=O)c3ccc(C)cc3)CN12.[O-][Cl+3]([O-])([O-])O` (centres undefined) registered a log distribution coefficient (logD) of 1.6. Moreover, the Activity result in the series on RAW264.7 was “Non-toxic”; in series [4], 76%; in series [1] it was 99%. Besides, the inhibition in series [6] turned out to be 72%.
Take `COc1ccc(C(=O)C2CN=C3C=C(C)C=CN3C2)cc1F.[O-][Cl+3]([O-])([O-])O` (centres undefined): the Activity entry with RAW264.7 was “Non-toxic”; in series [4] it was 69%. Further, the result in series [5] was Active. Moreover, in series [6], the inhibition is 64%.
In turn, `O=C(c1ccc(Cl)c(Cl)c1)C1CN=C2C=CC=CN2C1.[O-][Cl+3]([O-])([O-])O` (centres undefined) returned a pH-dependent lipophilicity (logD) in series [2] of 1.8. In addition, the Activity entry was “Non-toxic” with RAW264.7, 87% in series [4] and 95% in series [1]. Also, the result in series [5] was Active. Further, the inhibition in series [6] was 59%.
One may read the pKi as −log10 of the Ki, conventionally taken in molar units. Regarding `COc1ccc(-c2ccc(C(=O)C3CN=C4C=C(C)C=CN4C3)cc2)cc1.Cl` (centres undefined), in series [3], the pIC50 was 4.74. Also, the Activity entry with RAW264.7 was “Non-toxic”; in series [4] it was 29%. For the same compound, in series [5], the outcome was Active. Moreover, the pKi in series [7] was 4.82. The inhibition in series [6] is 96%.
In the case of `COc1ccc(C(=O)C2CN=C3C=CC=C(C)N3C2)cc1OC.[O-][Cl+3]([O-])([O-])O` (centres undefined), the logD in series [2] was 1.5. In addition, the Activity result with RAW264.7 is “Non-toxic”; in series [4], 100%; in series [1], 95%. The inhibition in series [6] came out at 70%.
The compound `CC1=CC2=NCC(C(=O)c3ccc(-c4ccc(Br)cc4)cc3)CN2C=C1.[O-][Cl+3]([O-])([O-])O` (centres undefined) yielded a logD in series [2] of 2.7. Moreover, the negative-log IC50 (pIC50) in series [3] was 4.55. The Activity result with RAW264.7 is “Non-toxic”; in series [4], 10%. Besides, the outcome in series [5] was Active. This compound also gave a negative-log Ki (pKi) in series [7] of 4.85. The inhibition in series [6] amounted to 98%.
As to `CC1=CC=CC2=NCC(C(=O)c3ccc4ccccc4c3)CN12` (centres undefined), the Activity in series [1] amounted to 75%.
Take `CC1=CC2=NCC(C(=O)c3ccc(OCc4ccc(Cl)cc4)cc3)CN2C=C1.[O-][Cl+3]([O-])([O-])O` (centres undefined): the Activity entry in the series on RAW264.7 is “Non-toxic”; in series [4], 49%. Besides, the inhibition in series [6] worked out at 92%.
As to `CC1=CC2=NCC(C(=O)c3ccc(Cl)cc3)CN2C=C1` (centres undefined), in series [1], the Activity worked out at 28%.
As to `CC1=CC2=NCC(C(=O)c3ccc4cc(C)ccc4c3)CN2C=C1.[O-][Cl+3]([O-])([O-])O` (centres undefined), in series [3], the pIC50 is 4.54. Further, the Activity entry with RAW264.7 was “Non-toxic”; in series [4] it was 69%; in series [1] it was 90%. Moreover, the result in series [5] was Active. The pKi in series [7] is 4.64. In series [6], the inhibition stood at 86%.
Take `CC1=CC2=NCC(C(=O)c3ccc(OCc4ccc(Br)cc4)cc3)CN2C=C1.Cl` (centres undefined): the Activity entry in the series on RAW264.7 is “Non-toxic”; in series [4], 62%. The inhibition in series [6] was determined as 96%.
As to `CC1=CC2=NCC(C(=O)c3ccc(-c4ccc(Br)cc4)cc3)CN2C(C)=C1` (centres undefined), the negative logarithm of the IC50 (pIC50) in series [3] is 3.92. Moreover, the Activity in series [4] came out at 58%.
Turning to `CC1=CC=CC2=NCC(C(=O)c3ccc(F)cc3)CN12.[O-][Cl+3]([O-])([O-])O` (centres undefined), the Activity entry is “Non-toxic” in the series with RAW264.7, 83% in series [4] and 83% in series [1]. Moreover, the outcome in series [5] was Active. The inhibition in series [6] came to 44%.
On to `CC1=CC2=NCC(C(=O)c3ccc(OCc4ccc(C#N)cc4)cc3)CN2C=C1.[O-][Cl+3]([O-])([O-])O` (centres undefined), for which the figures for the Activity result (with RAW264.7; in series [4]) were “Non-toxic” and 60%, respectively. Moreover, in series [6], the inhibition worked out at 93%.
Take `CC1=CC2=NCC(C(=O)c3ccc(-c4ccc(C#N)cc4)cc3)CN2C=C1.Cl` (centres undefined): in series [3], the pIC50 is 4.30. For the same compound, the Activity result in the series on RAW264.7 was “Non-toxic”; in series [4], 43%. In series [5], the outcome was Active. Moreover, in series [6], the inhibition is 82%.
For the compound `CCSC(=N)N`, in series [1], the Activity was determined as 2%.
On to `N=C(NCCC[C@H](N)C(=O)O)N[N+](=O)[O-]`, for which, in series [4], the Activity amounted to 2%. Further, in series [5], the result was Active.
For the compound `CC1=CC2=NCC(C(=O)c3ccc(-c4ccccc4)cc3)CN2C=C1` (centres undefined), the Activity in series [1] came out at 40%.
For the compound `O=C(c1ccc2ccccc2c1)C1CN=C2C=CC=CN2C1` (centres undefined), the Activity in series [1] is 97%.

The values are drawn from ChEMBL document CHEMBL1152488, “Synthesis and evaluation of pyrido[1,2-a]pyrimidines as inhibitors of nitric oxide synthases” (Eur J Med Chem, 2009).
